The test system of one data set is Liver microsome. Description: Drug level in human liver microsomes treated with lapatinib at 50 uM by LC/MS/MS analysis. It is filed as ADME. The procedure, abridged:
(§1)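 Lapatinib 50 μM (added in DMSO) incubated 30 min at 37°C in 100 mM potassium phosphate pH 7.4 with HLM 1 mg/mL or recombinant CYP3A4+b5 / CYP3A5+b5 100 pmol/mL. Reaction started with NADPH 1 mM. Protein re-isolated by ultracentrifugation (100,000 x g, 4°C, 60 min), washed (KCl/EDTA), resuspended in phosphate buffer, ±2 mM ferricyanide 10 min 37°C, quenched with acetonitrile, then high-resolution LC/MS profiling.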
(In general: Liver microsomes are vesicles of endoplasmic reticulum, rich in cytochrome P450 enzymes.)

The target of a further data set is Cytochrome P450 3A4 (Homo sapiens, UniProt P08684). Description: Activity of recombinant CYP3A4 (unknown origin) assessed as compound formation treated with lapatinib at 50 uM by LC/MS/MS analysis. The format is ADME. The note with it: recombinant enzyme. The procedure, abridged:
as §1

The nature of data set [1]: Retention time of the compound by LC/MS/MS analysis relative to lapatinib. The format is physicochemical. In short, it runs like this: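 Phenyl UPLC column (1.7 μm, 2.1 x 100 mm), 0.1% formic acid in water/acetonitrile, 0.4 mL/min. Gradient: 10% organic for 1 min, to 90% over 13 min, held 0.5 min. Detection by accurate-mass MS. Retention times expressed relative to lapatinib.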

In another data set the target is Cytochrome P450 3A5 (Homo sapiens, UniProt P20815). The data set can be described thus: Activity of recombinant CYP3A5 (unknown origin) assessed as compound formation treated with lapatinib at 50 uM by LC/MS/MS analysis. It is filed as ADME. The note with it: recombinant enzyme. The procedure, abridged:
as §1

The structures appear in SMILES notation.

Chain of Cytochrome P450 3A5 (P20815 whole entry): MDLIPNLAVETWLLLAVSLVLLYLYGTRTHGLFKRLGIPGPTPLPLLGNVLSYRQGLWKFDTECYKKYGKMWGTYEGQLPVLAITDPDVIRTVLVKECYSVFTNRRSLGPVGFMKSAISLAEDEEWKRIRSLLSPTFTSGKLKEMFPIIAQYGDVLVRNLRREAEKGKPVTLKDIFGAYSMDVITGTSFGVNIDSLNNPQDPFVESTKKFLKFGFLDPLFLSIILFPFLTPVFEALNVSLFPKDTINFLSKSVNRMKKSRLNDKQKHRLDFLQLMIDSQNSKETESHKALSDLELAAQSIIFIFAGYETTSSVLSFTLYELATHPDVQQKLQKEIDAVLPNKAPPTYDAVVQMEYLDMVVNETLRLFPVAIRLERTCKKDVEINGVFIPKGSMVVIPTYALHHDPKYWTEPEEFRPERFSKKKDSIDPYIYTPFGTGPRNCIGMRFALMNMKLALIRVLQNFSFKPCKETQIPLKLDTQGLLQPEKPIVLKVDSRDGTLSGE
Chain of Cytochrome P450 3A4 (P08684 whole entry): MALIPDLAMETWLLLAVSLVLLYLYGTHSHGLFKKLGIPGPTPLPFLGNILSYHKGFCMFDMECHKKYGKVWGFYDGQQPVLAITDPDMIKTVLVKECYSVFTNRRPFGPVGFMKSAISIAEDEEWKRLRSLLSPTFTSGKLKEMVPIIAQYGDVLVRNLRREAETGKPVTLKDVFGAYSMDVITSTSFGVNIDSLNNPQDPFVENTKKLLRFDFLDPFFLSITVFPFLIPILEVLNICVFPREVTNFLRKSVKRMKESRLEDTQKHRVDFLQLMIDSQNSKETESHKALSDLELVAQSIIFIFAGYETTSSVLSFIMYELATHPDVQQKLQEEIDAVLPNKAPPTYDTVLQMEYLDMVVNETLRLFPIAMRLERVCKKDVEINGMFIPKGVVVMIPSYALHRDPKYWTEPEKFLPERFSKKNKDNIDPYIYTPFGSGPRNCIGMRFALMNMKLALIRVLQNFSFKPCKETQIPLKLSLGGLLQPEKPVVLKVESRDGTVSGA

For the compound `CS(=O)(=O)CCNC(O)c1ccc(-c2ccc3ncnc(Nc4ccc(O)c(Cl)c4)c3c2)o1` (centres undefined), the Drug metabolism result with Liver microsome, on Cytochrome P450 3A4 and at Cytochrome P450 3A5 was “metabolite_detected” in each case. The Ratio in data set [1] came to 0.78.

The values above are taken from ChEMBL document CHEMBL3525913, “Metabolism-dependent inhibition of CYP3A4 by lapatinib: evidence for formation of a metabolic intermediate complex with a nitroso/oxime metabolite formed via a nitrone intermediate” (Drug Metab Dispos, 2013).
